Measured values as given in ChEMBL document CHEMBL1131239, “Orally active benzamide antipsychotic agents with affinity for dopamine D2, serotonin 5-HT1A, and adrenergic alpha1 receptors” (J Med Chem, 1998).
pKi: −log10 of the molar value.

Columns and labels:
Rattus norvegicus [1] = test: compound was tested for antipsychotic activity by conditioned avoidance response(CAR) assay in rats with a pretreatment period of 60 min upon peroral administration at a concentration of 20 mg/kg.; assay type: functional; details: route oral
Summary of the method: (§1)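 Trained rats (N = 4) were run in 1-h sessions on two consecutive days, with the experimenter blind to drug and dose. Fed rats had food and water until placed in the test chambers. Fasted rats had no food overnight before the experiment.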

[2] = molecular target: T1, 5-hydroxytryptamine receptor 1A (Rattus norvegicus, UniProt P19327); test: Compound was evaluated for its binding affinity against 5-hydroxytryptamine 1A receptor from rat cerebral cortex; assay type: tissue-based
T1 sequence (P19327 whole entry): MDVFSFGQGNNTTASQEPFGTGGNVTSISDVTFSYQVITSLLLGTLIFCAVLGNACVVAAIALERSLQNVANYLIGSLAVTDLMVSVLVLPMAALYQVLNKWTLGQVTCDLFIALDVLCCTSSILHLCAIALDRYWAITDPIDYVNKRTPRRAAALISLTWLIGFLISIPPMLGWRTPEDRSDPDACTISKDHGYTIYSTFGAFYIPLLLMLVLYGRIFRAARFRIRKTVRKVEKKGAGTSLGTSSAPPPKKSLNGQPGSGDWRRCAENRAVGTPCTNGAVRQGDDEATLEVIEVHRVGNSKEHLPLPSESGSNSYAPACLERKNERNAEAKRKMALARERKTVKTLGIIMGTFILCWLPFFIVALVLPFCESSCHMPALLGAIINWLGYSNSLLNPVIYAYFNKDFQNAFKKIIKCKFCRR

Rattus norvegicus [3] = test: compound was tested for antipsychotic activity by conditioned avoidance response(CAR) assay in rats with a pretreatment period of 30 min upon intra peritoneal administration at a concentration of 1 mg/kg.; assay type: functional; summary of the method: as §1
Rattus norvegicus [4] = test: compound was tested for antipsychotic activity by conditioned avoidance response(CAR) assay in rats with a pretreatment period of 30 min upon intra peritoneal administration at a concentration of 5 mg/kg.; assay type: functional
Summary of the method: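 Rat conditioned avoidance test modified from Martin et al. Trained rats (N = 4) were run in 1-h sessions on two consecutive days. Fed animals had food and water until placed in the test chambers. Dosing was ip with 30 min pretreatment, and activity was expressed as percent inhibition at the stated dose.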

[5] = molecular target: T2, Adrenergic receptor alpha-1 (Rattus norvegicus, UniProt P15823+P23944+P43140); test: Binding affinity against Alpha-1 adrenergic receptor from rat cerebral cortex; assay type: tissue-based
T2 sequence (P15823 whole entry): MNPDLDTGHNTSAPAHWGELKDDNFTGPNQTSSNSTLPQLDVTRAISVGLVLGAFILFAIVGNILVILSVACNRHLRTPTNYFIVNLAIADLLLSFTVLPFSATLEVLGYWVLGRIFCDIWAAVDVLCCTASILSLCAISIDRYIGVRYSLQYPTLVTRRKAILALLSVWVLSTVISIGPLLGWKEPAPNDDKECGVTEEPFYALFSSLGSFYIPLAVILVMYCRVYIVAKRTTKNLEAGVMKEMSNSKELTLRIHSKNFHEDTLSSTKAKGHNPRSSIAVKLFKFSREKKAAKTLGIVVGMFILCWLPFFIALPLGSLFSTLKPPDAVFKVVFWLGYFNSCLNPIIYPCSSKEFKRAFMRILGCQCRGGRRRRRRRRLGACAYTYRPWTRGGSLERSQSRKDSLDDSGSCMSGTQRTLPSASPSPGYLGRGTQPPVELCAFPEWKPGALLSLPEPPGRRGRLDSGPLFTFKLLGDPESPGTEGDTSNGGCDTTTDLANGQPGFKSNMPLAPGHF
T2 sequence (P23944 whole entry): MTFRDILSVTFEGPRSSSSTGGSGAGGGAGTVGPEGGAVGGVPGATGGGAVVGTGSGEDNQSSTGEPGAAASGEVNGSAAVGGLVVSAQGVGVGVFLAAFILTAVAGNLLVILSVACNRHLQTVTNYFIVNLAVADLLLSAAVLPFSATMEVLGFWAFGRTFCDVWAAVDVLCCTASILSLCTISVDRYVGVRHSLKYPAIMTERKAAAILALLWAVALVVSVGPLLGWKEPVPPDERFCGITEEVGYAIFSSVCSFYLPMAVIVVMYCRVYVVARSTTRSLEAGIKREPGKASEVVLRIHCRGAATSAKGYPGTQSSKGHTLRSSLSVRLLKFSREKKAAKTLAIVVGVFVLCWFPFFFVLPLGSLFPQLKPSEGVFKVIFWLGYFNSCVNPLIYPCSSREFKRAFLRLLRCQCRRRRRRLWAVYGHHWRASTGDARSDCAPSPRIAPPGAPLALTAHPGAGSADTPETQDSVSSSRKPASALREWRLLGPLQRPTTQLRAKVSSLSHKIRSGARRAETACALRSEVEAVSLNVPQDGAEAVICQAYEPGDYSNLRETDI
T2 sequence (P43140 whole entry): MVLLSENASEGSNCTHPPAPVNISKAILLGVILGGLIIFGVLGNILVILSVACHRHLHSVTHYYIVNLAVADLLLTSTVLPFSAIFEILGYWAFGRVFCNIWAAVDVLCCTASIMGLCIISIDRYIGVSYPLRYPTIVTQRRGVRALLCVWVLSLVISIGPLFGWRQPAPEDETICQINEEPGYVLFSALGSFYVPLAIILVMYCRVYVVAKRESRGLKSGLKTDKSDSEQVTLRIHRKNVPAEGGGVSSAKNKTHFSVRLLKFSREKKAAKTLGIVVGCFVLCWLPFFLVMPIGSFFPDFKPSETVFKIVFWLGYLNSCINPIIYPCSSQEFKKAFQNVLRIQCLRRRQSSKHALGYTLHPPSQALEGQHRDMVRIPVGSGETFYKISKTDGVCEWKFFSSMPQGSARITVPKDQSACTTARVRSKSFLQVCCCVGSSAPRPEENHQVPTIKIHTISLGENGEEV

Rattus norvegicus [6] = test: Percent catalepsy in male Spargue-Dawley rat at pretreatment time 60 mins and administered ip at dose 50 mg/kg; assay type: functional; details: route intraperitoneal
Summary of the method: (§2)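 Catalepsy in rats, groups of five per drug treatment, scored blind to drug and dose. Each session included a saline or vehicle negative control and a haloperidol 2 mg/kg positive control. Deaths during the experiment were recorded in the catalepsy column as number dead out of five.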

Rattus norvegicus [7] = test: compound was tested for antipsychotic activity by conditioned avoidance response(CAR) assay in rats with a pretreatment period of 30 min upon intra peritoneal administration.; assay type: functional; summary of the method: as §1
Rattus norvegicus [8] = test: compound was tested for antipsychotic activity by conditioned avoidance response(CAR) assay in rats with a pretreatment period of 60 min upon peroral administration; assay type: functional; details: po; summary of the method: as §1
Rattus norvegicus [9] = test: Percent catalepsy in male Spargue-Dawley rat at pretreatment time 60 mins and when administered ip at dose 50 mg/kg (1/5L denotes that one rat out of five died during the course of experiment); assay type: functional; details: route intraperitoneal
Summary of the method: (§3)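 Catalepsy scored in groups of five rats per drug treatment, with the experimenter blind to drug and dose, in a quiet room. Each session included two control groups: saline (or vehicle) as negative control and haloperidol 2 mg/kg as positive control. Deaths during the experiment were recorded as lethality (e.g., 3/5L) in place of percent catalepsy.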

Rattus norvegicus [10] = test: compound was tested for antipsychotic activity by conditioned avoidance response(CAR) assay in rats with a pretreatment period of 240 min upon peroral administration; assay type: functional; details: po; summary of the method: as §1
Rattus norvegicus [11] = test: Percent catalepsy in male Spargue-Dawley rat at pretreatment time 240 mins and when administered ip at dose 100 mg/kg (3/5L denotes that three rats out of five died during the course of experiment); assay type: functional; details: route intraperitoneal; summary of the method: as §3
Rattus norvegicus [12] = test: compound was tested for antipsychotic activity by conditioned avoidance response(CAR) assay in rats with a pretreatment period of 30 min upon intra peritoneal administration; assay type: functional; summary of the method: as §1
Rattus norvegicus [13] = test: Percent catalepsy in male Spargue-Dawley rat at pretreatment time 240 mins and when administered ip at dose 50 mg/kg; assay type: functional; details: route intraperitoneal; summary of the method: as §2
Rattus norvegicus [14] = test: compound was tested for antipsychotic activity by conditioned avoidance response(CAR) assay in rats with a pretreatment period of 30 min upon peroral administration; assay type: functional; details: po; summary of the method: as §1
Rattus norvegicus [15] = test: Percent catalepsy in male Spargue-Dawley rat at pretreatment time 240 mins and when administered po at dose 250 mg/kg; assay type: functional; summary of the method: as §2
Rattus norvegicus [16] = test: Percent catalepsy in male Spargue-Dawley rat at pretreatment time 60 mins and when administered ip at dose 50 mg/kg; assay type: functional; details: route intraperitoneal; summary of the method: as §2
Rattus norvegicus [17] = test: compound was tested for antipsychotic activity by conditioned avoidance response(CAR) assay in rats with a pretreatment period of 120 min upon peroral administration; assay type: functional; details: po; summary of the method: as §1
Rattus norvegicus [18] = test: Percent catalepsy in male Spargue-Dawley rat at pretreatment time 60 mins and when administered po at dose 250 mg/kg; assay type: functional; summary of the method: as §2
Rattus norvegicus [19] = test: compound was tested for antipsychotic activity by conditioned avoidance response(CAR) assay in rats with a pretreatment period of 60 min upon peroral administration. Values in brackets indicates 95% confidence limits for ED50; assay type: functional; details: po
Summary of the method: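 Rats trained in conditioned avoidance were run in a 1-h session on two consecutive days (N = 4). The read-out was reduction of the conditioned response to a disagreeable stimulus. Oral dosing was 60 min before testing. Fed rats had food and water until placed in the test chambers; fasted rats had no food overnight before the experiment.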

Rattus norvegicus [20] = test: Percent catalepsy in male Spargue-Dawley rat at pretreatment time 240 mins and administered ip at dose 50 mg/kg; assay type: functional; details: route intraperitoneal; summary of the method: as §2
Rattus norvegicus [21] = test: compound was tested for antipsychotic activity by conditioned avoidance response(CAR) assay in rats with a pretreatment period of 60 min upon peroral administration.; assay type: functional; details: po; summary of the method: as §1
Rattus norvegicus [22] = test: compound was tested for antipsychotic activity by conditioned avoidance response(CAR) assay in rats and pretreatment period of 60 min upon peroral administration; assay type: functional; details: po; summary of the method: as §1

Question: What does the source list for `CC(=O)N(C)C(=O)c1cccc(CN2CCN(c3ccccc3OC(C)C)CC2)c1`?
Answer: inhibition in vivo at 20 mg/kg (Rattus norvegicus [1]): -1.6%; pKi [2]: 8.48; inhibition in vivo at 1 mg/kg (Rattus norvegicus [3]): -9.6%; inhibition in vivo at 5 mg/kg (Rattus norvegicus [4]): -94.5%; Ki [5]: 388 nM

Question: `COc1ccccc1N1CCN(Cc2cccc(C(=O)N3CCCCCC3)c2)CC1` was tested. Which Catalepsy (Rattus norvegicus [6]) did it give?
Answer: 70%

Question: And the pKi [2]?
Answer: 9.34

Question: And the inhibition in vivo at 5 mg/kg (Rattus norvegicus [4])?
Answer: -94.6%

Question: What about the Ki [5] of the same compound?
Answer: 4.7 nM

Question: Which results are given for `CC(C)Oc1ccccc1C1CCN(Cc2cccc(C(=O)N3CCCCC3)c2)CC1`?
Answer: ED50 (Rattus norvegicus [7]): 0.75 mg/kg; ED50 (Rattus norvegicus [8]): 7.69 mg/kg; Catalepsy (Rattus norvegicus [9]): 26.3%; Ki [5]: 2.2 nM; ED50 (Rattus norvegicus [10]): 7.93 mg/kg

Question: With `CC(C)Oc1ccccc1N1CCN(Cc2cccc(C(=O)N3CCCCCC3)c2)CC1` as the compound, how does the ED50 (Rattus norvegicus [8]) read?
Answer: 11.9 mg/kg

Question: And the Catalepsy (Rattus norvegicus [11])?
Answer: 0%

Question: What about the pKi [2] of the same compound?
Answer: 9.22

Question: And the ED50 (Rattus norvegicus [12])?
Answer: 0.85 mg/kg

Question: And the Catalepsy (Rattus norvegicus [13])?
Answer: 24.1%

Question: And the ED50 (Rattus norvegicus [14])?
Answer: 3.32 mg/kg

Question: What about the Ki [5] of the same compound?
Answer: 2.1 nM

Question: And the Catalepsy (Rattus norvegicus [15])?
Answer: 15.5%

Question: What about the Catalepsy (Rattus norvegicus [16]) of the same compound?
Answer: 27.8%

Question: What about the ED50 (Rattus norvegicus [17]) of the same compound?
Answer: 15.4 mg/kg

Question: What about the Catalepsy (Rattus norvegicus [18]) of the same compound?
Answer: 32.5%

Question: How did the ED50 (Rattus norvegicus [19]) turn out when `O=C(CCCN1CCC(O)(c2ccc(Cl)cc2)CC1)c1ccc(F)cc1` [HALOPERIDOL] was run?
Answer: 0.31 mg/kg

Question: What does the source list for `CC(C)Oc1ccccc1N1CCN(Cc2cccc(C(=O)N3CCCCC3)c2)CC1` [MAZAPERTINE]?
Answer: ED50 (Rattus norvegicus [8]): 3.35 mg/kg; Catalepsy (Rattus norvegicus [6]): 32.4%; ED50 (Rattus norvegicus [14]): 14.5 mg/kg; Catalepsy (Rattus norvegicus [20]): 47.8%; ED50 (Rattus norvegicus [21]): 11 mg/kg; ED50 (Rattus norvegicus [17]): 26 mg/kg

Question: With `CC(C)Oc1ccccc1N1CCN(Cc2ccc(CN3CCCCC3=O)n2C)CC1` [RWJ-25730] as the compound, how does the ED50 (Rattus norvegicus [22]) read?
Answer: 34.7 mg/kg
